# Test results taken from ChEMBL document CHEMBL1649235, “The proteasome inhibitor epoxomicin has potent Plasmodium falciparum gametocytocidal activity” (Antimicrob Agents Chemother, 2009).
# Calls of active or inactive are those of the source. The calls are words filed in the database; no cut-off is given here.
# Assays:
# [1] = test system: Plasmodium falciparum; assay: Antimicrobial activity against asexual stage of Plasmodium falciparum 3D7 assessed as reduction in parasite count at 100 nM after 24 hrs by Giemsa staining; type: functional; set-up: scale not given: the % may be the effect or the level left
# In short: (§1)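 Mixed asexual/gametocyte 3D7 cultures (mainly stage II–III gametocytes) exposed 24 h to serial dilutions (10 nM to 1 µM) or DMSO carrier at 37°C under low-oxygen gas. Asexual parasites and gametocytes counted on Giemsa smears and expressed as percent of DMSO control. IC50 calculated from the 24-h time point.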
# [2] = test system: Plasmodium falciparum; assay: Antimicrobial activity against asexual stage of Plasmodium falciparum 3D7 assessed as reduction in parasite count at 1uM after 24 hrs by Giemsa staining; type: functional; set-up: scale not given: the % may be the effect or the level left; in short: as §1
# [3] = test system: Plasmodium falciparum; assay: Antimicrobial activity against gametocyte stage of Plasmodium falciparum 3D7 after 24 hrs; type: functional, organism-based; settings: 3D7, 24 h; in short: as §1
# [4] = test system: Plasmodium falciparum; assay: Antimicrobial activity against asexual stage of Plasmodium falciparum 3D7 after 24 hrs; type: functional, organism-based; settings: 3D7, 24 h; in short: as §1
# [5] = Cytotoxicity against human A549 cells assessed as viable cells at 1 uM by MTS assay in presence of 10% fetal calf serum; type: cell-based; settings: read-out: Activity
# In short: (§2)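 NIH-3T3 mouse fibroblasts or A549 human lung epithelial cells (1 × 104 to 5 × 10^4 per well) in DMEM with 10% FCS. Viability read by MTS tetrazolium reduction as absorbance.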
# [6] = Cytotoxicity against mouse 3T3 cells assessed as viable cells at 1 uM by MTS assay in presence of 10% fetal calf serum; type: cell-based; settings: 3T3 cells (NIH3T3), read-out: Activity; in short: as §2
# [7] = test system: Plasmodium falciparum; assay: Antimicrobial activity against gametocyte stage of Plasmodium falciparum 3D7 assessed as reduction in parasite count at 100 nM after 24 hrs by Giemsa staining; type: functional; set-up: scale not given: the % may be the effect or the level left; in short: as §1
# [8] = test system: Plasmodium falciparum; assay: Antimicrobial activity against gametocyte stage of Plasmodium falciparum 3D7 assessed as reduction in parasite count at 1 uM after 24 hrs by Giemsa staining; type: functional; set-up: scale not given: the % may be the effect or the level left; in short: as §1
# [9] = test system: Plasmodium falciparum; assay: Antimicrobial activity against Plasmodium falciparum 3D7 assessed as gametocytes per 1000 RBCs at 100 uM after 2 days by Giemsa staining relative to control; type: functional
# In short: (§3)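 3D7 cultures holding asexual parasites and gametocytes, gametocytogenesis induced per Ifediba and Vanderberg. Inhibitor at 100 µM or DMSO carrier for 24 h in a sealed chamber (90% N2, 5% CO2, 5% O2) at 37°C. Fed daily with RPMI 1640, hypoxanthine (10 mg liter−1) and 10% human serum. Gametocytes per 1,000 RBCs counted and staged on Giemsa smears 2 days after treatment.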
# [10] = test system: Plasmodium falciparum; assay: Antimicrobial activity against gametocyte stage of Plasmodium falciparum 3D7 at 100 uM after 24 hrs by Giemsa staining; type: functional, organism-based
# In short: (§4)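 3D7 cultures containing asexual stages and gametocytes incubated 24 h with inhibitor at 100 µM or DMSO carrier, at 37°C in a sealed chamber (90% N2, 5% CO2, 5% O2), fed with RPMI 1640, hypoxanthine and 10% human serum. Asexual parasites and gametocytes assessed on Giemsa-stained smears.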
# [11] = test system: Plasmodium falciparum; assay: Antimicrobial activity against asexual stage of Plasmodium falciparum 3D7 at 100 uM after 24 hrs by Giemsa staining; type: functional, organism-based; in short: as §4
# [12] = test system: Plasmodium falciparum; assay: Antimicrobial activity against Plasmodium falciparum 3D7 assessed as stage 2 gametocytes per 1000 RBCs at 100 uM after 2 days by Giemsa staining relative to control; type: functional; in short: as §3
# [13] = test system: Plasmodium falciparum; assay: Antimicrobial activity against Plasmodium falciparum 3D7 assessed as stage 3 gametocytes per 1000 RBCs at 100 uM after 2 days by Giemsa staining relative to control; type: functional; in short: as §3
# [14] = test system: Plasmodium falciparum; assay: Antimicrobial activity against Plasmodium falciparum 3D7 assessed as stage 4 gametocytes per 1000 RBCs at 100 uM after 2 days by Giemsa staining relative to control; type: functional; in short: as §3
# [15] = test system: Plasmodium falciparum; assay: Antimicrobial activity against Plasmodium falciparum 3D7 assessed as stage 3 gametocyte per 1000 RBCs at 100 uM after 5 days by Giemsa staining relative to control; type: functional
# In short: (§5)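 Gametocyte cultures of strain 3D7, 8 days after setup, exposed 24 h to inhibitor at 100 µM or an equal amount of DMSO. Kept at 37°C under 90% N2/5% CO2/5% O2 and fed daily with RPMI 1640, hypoxanthine and 10% human serum. Gametocytes per 1,000 RBCs scored by stage (II–V) on Giemsa-stained smears.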
# [16] = test system: Plasmodium falciparum; assay: Antimicrobial activity against Plasmodium falciparum 3D7 assessed as stage 4 gametocyte per 1000 RBCs at 100 uM after 5 days by Giemsa staining relative to control; type: functional; in short: as §5
# [17] = test system: Plasmodium falciparum; assay: Antimicrobial activity against Plasmodium falciparum 3D7 assessed as stage 5 gametocyte per 1000 RBCs at 100 uM after 5 days by Giemsa staining relative to control; type: functional; in short: as §5
# [18] = test system: Plasmodium falciparum; assay: Antimicrobial activity against asexual stage of Plasmodium falciparum 3D7 assessed as reduction in parasite count at 100 uM after 24 hrs by Giemsa staining; type: functional, organism-based; in short: as §4
smiles,measurement,setting,value
CC[C@H](C)[C@H](NC(=O)[C@H]([C@@H](C)CC)N(C)C(C)=O)C(=O)N[C@H](C(=O)N[C@@H](CC(C)C)C(=O)[C@@]1(C)CO1)[C@@H](C)O [EPOXOMYCIN],Activity,[1],86%
same,Activity,[2],86%
same,IC50,[3],54 nM
same,IC50,[4],41 nM
same,viability at 1 µM,[5],80%
same,viability at 1 µM,[6],80%
same,Activity,[7],77%
same,Activity,[8],77%
Cc1ccc(S(=O)(=O)N[C@@H](Cc2ccccc2)C(=O)CCl)cc1 [TPCK],Activity,[9],21%
same,Activity,[10],inactive
same,Activity,[11],inactive
CCOC(=O)[C@H]1O[C@@H]1C(=O)N[C@@H](CC(C)C)C(=O)NCCC(C)C [ALOXISTATIN],Activity,[12],72%
same,Activity,[13],18%
same,Activity,[14],10%
same,Activity,[15],22%
same,Activity,[16],68%
same,Activity,[17],10%
same,Activity,[18],Active
